The list is not random: actives were taken first. Their share in the collection is about 3.5%.
RGS4 pot = potentiators or activators of RGS4; HEK293 M3R/inducible RGS4, carbachol calcium flux Fluo4; active compounds read low; B-score at 10 µM; 0.92% of 310,000 active; AID 463111;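 active = B-score of the integrated calcium signal more than 4 SD below the library mean, with starting fluorescence not abnormally high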;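 note: negative B-score means reduced calcium response which marks RGS4 activation or potentiation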
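System: HEK293 FlpIn-TREx cells, stable M3R, doxycycline-inducible RGS4. Timing: overnight RGS4 induction, 30 min dye load 37 °C, 20 min compound RT. Also added: carbachol, ECmax concentration. Measured by: Fluo4 fluorescence kinetic imaging of calcium. Evaluation: integrated calcium ratio converted to B score.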
MrgX1 allo act = human MrgX1 positive allosteric modulation, primary screen | B-score at 10 µM | MrgX1-HEK293, Fluo-4 calcium flux, FDSS; active compounds read high | AID 588675 | 0.63% of 310,000 active | Q96LB2;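 active = plate-corrected calcium response at least 3 library SD above typical, normal starting fluorescence, not activating the receptor alone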;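 note: compound read alongside a low EC10 to EC30 dose of BAM8-22 agonist; peak minus trough fluorescence over baseline measured at the second addition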
Target sequence (Q96LB2 whole entry, looked up): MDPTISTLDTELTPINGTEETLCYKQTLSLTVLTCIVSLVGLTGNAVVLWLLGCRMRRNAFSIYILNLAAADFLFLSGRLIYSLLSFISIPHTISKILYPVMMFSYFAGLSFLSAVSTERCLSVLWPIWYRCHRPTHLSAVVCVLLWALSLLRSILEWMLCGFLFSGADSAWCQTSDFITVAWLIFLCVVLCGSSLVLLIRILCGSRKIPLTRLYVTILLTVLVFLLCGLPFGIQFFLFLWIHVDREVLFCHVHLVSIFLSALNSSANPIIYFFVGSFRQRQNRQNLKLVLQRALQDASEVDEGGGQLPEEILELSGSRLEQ
RGS4 block = human RGS4 inhibition. HEK293 M3R/RGS4 inducible, Fluo-4 calcium flux; active compounds read high; triggered by carbachol at its EC20. B-score at 10 µM. 0.45% of 310,000 active;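 active = B-score, a plate-corrected calcium signal, over three deviations above library mean, with baseline fluorescence within five deviations of library mean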;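 note: RGS4 expression induced by doxycycline in cells with stable M3 receptor; B-score is computed from the integrated fluorescence ratio over baseline after carbachol; higher B-score means a larger calcium signal and so more RGS4 inhibition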
Target sequence (P49798 whole entry, looked up): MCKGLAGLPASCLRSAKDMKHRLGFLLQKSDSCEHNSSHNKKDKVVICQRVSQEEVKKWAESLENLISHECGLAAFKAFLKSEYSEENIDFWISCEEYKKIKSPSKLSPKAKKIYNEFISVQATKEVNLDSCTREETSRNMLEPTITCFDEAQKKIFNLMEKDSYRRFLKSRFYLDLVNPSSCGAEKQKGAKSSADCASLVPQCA
MrgX1 antag = human MrgX1 receptor antagonism, primary screen; B-score at 10 µM; MRGX1-HEK293 calcium flux, Fluo-4, BAM8-22 antagonism; active compounds read low; AID 588676; 1.3% of 310,000 active; Q96LB2;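 active = calcium-response B-score plate-corrected more than 3 library SD below zero, starting fluorescence within 5 deviations, no agonist response on first addition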;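 note: peak minus trough fluorescence over baseline after final BAM8-22 challenge near maximal dose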
MrgX1 ag = activates human MrgX1 receptor signaling. Q96LB2. MrgX1-HEK293 cells, Fluo-4 calcium fluorescence, agonist mode; active compounds read high. B-score at 10 µM. 0.44% of 310,000 active. AID 588627;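 active = calcium response B-score plate-corrected fluorescence ratio at least 3 library SD, with starting fluorescence B-score inside 5 SD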
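Material: MrgX1-expressing HEK293 cells / Dosing: compound as first of three additions / Incubation: overnight seeding, then 1 h dark dye loading / Signal: Fluo-4 NW calcium fluorescence / Evaluation: B-scored fluorescence response ratio / Benchmarks: positive and negative control wells on each plate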
MrgX1 allo conf = confirmation of human MrgX1 receptor positive allosteric modulators; shares compounds with MrgX1 allo act; MrgX1-HEK293, Fluo-4 calcium fluorescence, FDSS; activation (ratio percentage), % at 10 µM; 13% of 1,200 active; AID 602413;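 active = ratio at least 3 SD above the weak peptide control, stable starting fluorescence, no direct agonism earlier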;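 note: compound followed by low BAM8-22 agonist challenge near EC20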
HEK293 Ca flux = activity in parental HEK293 cells lacking MrgX1. shares compounds with MrgX1 antag. Fluo-4 calcium fluorescence, FDSS. fluorescence ratio F(max-min)/F0 at 10 µM. 2% of 4,000 active. AID 624111;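 active = duplicate-averaged calcium fluorescence ratio at least three times the standard deviation of buffer wells, a nonspecific response in parental cells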
HEK293 Ca counter = MrgX1 allosteric activator counter-screen hit in parental HEK293 cells; shares compounds with MrgX1 antag; parental HEK293 calcium flux, Fluo-4 fluorescence ratio; active compounds read high; fluorescence ratio F(max-min)/F0 at 10 µM; 0.4% of 4,000 active;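 active = calcium fluorescence ratio, averaged over duplicates, at least 3 SD of the buffer-well ratio, meaning a nonspecific response in receptor-free cells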;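 note: untransfected parental HEK293 lacking MrgX1 used as counterscreen for MrgX1 allosteric activators; fluorescence change taken during the second addition on a kinetic imager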
HEK293 Ca cntr2 = MrgX1 activator counter-screen hit in parental HEK293 cells | Fluo-4 calcium fluorescence (FDSS); active compounds read high | fluorescence ratio F(max-min)/F0 at 10 µM | 8.7% of 4,000 active | AID 624115 | shares compounds with MrgX1 antag;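 active = calcium fluorescence ratio at least three times the spread of buffer wells, meaning a non-specific response in parental cells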
Hits are given with their value; 0 = inactive; - = no result given; ! = not confirmed by another sample.

SMILES | RGS4 pot | MrgX1 allo act | RGS4 block | MrgX1 antag | MrgX1 ag | MrgX1 allo conf | HEK293 Ca flux | HEK293 Ca counter | HEK293 Ca cntr2
Cc1ccc(Nc2nnc(SCC3CCCCO3)s2)cc1 (centres undefined) | 0 | 8.5 | 0 | 0 | 0 | 0 | 0 | 0 | 0
Cc1ccc(S(=O)(=O)NN2C(=O)c3ccccc3NC2c2ccccn2)cc1 (centres undefined) | 0 | 0 | 0 | 0 | 0 | - | - | - | -
Cc1cccc(C(=O)N[C@H](C(=O)Nc2nccs2)C(C)C)c1 | 0 | 24 | 0 | 0 | 0 | 0 | 0 | 0 | 0
O=C(NCCc1ccccc1)NC(Cc1ccccc1)C(=O)O (centres undefined) | 0 | 0 | 0 | 0 | 0 | - | - | - | -
O=C(NCc1cccc(Cl)c1)c1ccc(CS(=O)Cc2ccc(Cl)cc2)o1 (centres undefined) | 0 | 0 | 0 | 0 | 0 | - | - | - | -
O=C(Nc1ccc2nc3ccccc3nc2c1)c1ccccc1 | 0 | 0 | 0 | 0 | 0 | - | - | - | -
Cc1cc(C)nc(Nc2ccc(Cl)cc2C)n1 | 0 | 0 | 0 | 0 | 0 | - | - | - | -
O=C(NC1CCCCCC1)c1ccc(=O)n(Cc2ccccc2)n1 | 0 | 0 | 0 | 0 | 0 | - | - | - | -
COc1ccc(-c2noc(CN(C)C(=O)c3ccoc3C)n2)cc1OC | 0 | 0 | 0 | 0 | 0 | - | - | - | -
CC(SCc1ccccc1)C(=O)Nc1ccccc1Br (centres undefined) | 0 | 6.5 | 0 | 0 | 0 | 0 | 0 | 0 | 0
O=C(COc1ccc(Cl)cc1)Nc1ccc(C(=O)O)cc1NC(=O)COc1ccc(Cl)cc1 | 0 | 0 | 0 | 0 | 0 | - | - | - | -
CC12CCC(=O)N1C(C(=O)OCc1c(Cl)cccc1Cl)CS2 (centres undefined) | 0 | 6.5 | 0 | 0 | 0 | 0 | 0 | 0 | 0
COc1ccc(C(C)C)cc1S(=O)(=O)N1CCN(c2ccccc2)CC1 | 0 | 15 | 0 | 0 | 0 | 0 | 0 | 0 | 0
O=C(CCN1C(=O)/C(=C\c2cccs2)SC1=S)Nc1ccc(C(=O)O)cc1 | 0 | 0 | 0 | 0 | 0 | - | - | - | -
Cc1sc(NC(=O)c2ccccc2F)c(CN2CCCCC2)c1C | 0 | 9.4 | 0 | 0 | 0 | 0 | 0 | 0 | 0
CCCCc1cc(=O)oc2cc(C)cc(O)c12 | 0 | 0 | 0 | 0 | 0 | - | - | - | -
COc1cc(NC(=O)CN(C)CCOc2ccccc2)c(C)cc1[N+](=O)[O-] | 0 | 0 | 0 | 0 | 0 | - | - | - | -
COc1cc(C(=O)Nc2ccccc2C(=O)NCc2cccnc2)cc(OC)c1OC | 0 | 8.9 | 0 | 0 | 0 | 0 | 0 | 0 | 0
Cn1c(=O)c2sccc2n(Cc2ccccc2)c1=O | 0 | 0 | 0 | 0 | 0 | - | - | - | -
CCn1c(=O)n(CC)c2cc(S(=O)(=O)Nc3c(C)cccc3C)ccc21 | 0 | 0 | 0 | 0 | 0 | - | - | - | -
CCOC(=O)c1cnc(-c2ccccc2)nc1N | 0 | 10.1 | 0 | 0 | 0 | 0 | 0 | 0 | 0
Cc1ccc(S(=O)(=O)CCC(=O)OCC(=O)N2c3ccccc3CC2C)cc1 (centres undefined) | 0 | 0 | 0 | 0 | 0 | - | - | - | -
Cc1ccc(S(=O)(=O)N(CCC#N)C2CCCCC2)c2nsnc12 | 0 | 6.8 | 0 | 0 | 0 | 0 | 0 | 0 | 0
Cc1ccc(C(=O)N2CCCC(CCC(=O)N3CCN(c4ccccn4)CC3)C2)cc1C (centres undefined) | 0 | 7.77 | 0 | 0 | 0 | 0 | 0 | 0 | 0
COc1ccc(/C=C(/C#N)C(=O)Nc2ccccc2C)cc1C(=O)O | 0 | 0 | 0 | 0 | 0 | - | - | - | -
Cc1ccc2[nH]c(=O)c(CN(CC3CCCO3)C(=O)c3cccs3)cc2c1 (centres undefined) | 0 | 35 | 0 | 0 | 0 | 0 | 0 | 0 | 0
COc1cc(OC)cc(C2=NC3(CCC(C)CC3)NC2=S)c1 (centres undefined) | 0 | 6.6 | 0 | 0 | 0 | 0 | 0 | 0 | 0
OCC[C@H]1C[C@@H](O)[C@H](O)[C@]2(CCc3ccccc3O2)O1 | - | 0 | - | 0 | 0 | - | - | - | -
